Out of some 190,000 compounds screened, about 200 (0.11%) were called active. Many of the other results were omitted from the sample, so actives are more common in it than they were. A number with no mark means an inactive call.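 How the source made its calls: active means inhibition above 80%; inactive means the rest.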

We go through 61 compounds from PubChem BioAssay AID1325 (NMMLSC, 2008).

Sequence of Broad substrate specificity ATP-binding cassette transporter ABCG2 (Homo sapiens) (Q9UNQ0 whole entry, looked up): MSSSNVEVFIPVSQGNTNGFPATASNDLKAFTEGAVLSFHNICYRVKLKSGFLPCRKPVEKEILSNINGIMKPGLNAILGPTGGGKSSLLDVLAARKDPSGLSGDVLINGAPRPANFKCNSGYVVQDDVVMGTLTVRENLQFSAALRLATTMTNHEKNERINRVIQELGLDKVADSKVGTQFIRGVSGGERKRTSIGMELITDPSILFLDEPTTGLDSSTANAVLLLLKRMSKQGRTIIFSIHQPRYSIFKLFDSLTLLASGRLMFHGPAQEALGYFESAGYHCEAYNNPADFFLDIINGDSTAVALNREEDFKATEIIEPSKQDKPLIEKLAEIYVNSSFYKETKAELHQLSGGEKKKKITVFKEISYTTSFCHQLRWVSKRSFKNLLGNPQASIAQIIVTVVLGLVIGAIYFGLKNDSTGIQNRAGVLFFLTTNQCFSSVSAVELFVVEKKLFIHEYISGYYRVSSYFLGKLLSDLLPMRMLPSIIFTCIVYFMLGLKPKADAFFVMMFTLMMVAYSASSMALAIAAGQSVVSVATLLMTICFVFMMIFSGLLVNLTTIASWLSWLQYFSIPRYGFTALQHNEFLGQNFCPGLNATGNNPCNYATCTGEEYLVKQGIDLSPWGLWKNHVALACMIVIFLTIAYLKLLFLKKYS

The experiment deals with Broad substrate specificity ATP-binding cassette transporter ABCG2 (Homo sapiens) (UniProt Q9UNQ0). The experiment in a line: ABCG2 efflux pump inhibitors, primary screen, multiplex with ABCB1, IgMXP3 cells, flow cytometry (AID 1325).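 Further: 0% = DMSO and 100% = nicardipine control wells.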 The conditions noted are these: JC-1 efflux, at 6.6 µM, hits give high values. In outline:
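Assay system – ABCG2 IgMXP3 and barcoded ABCB1 CCRF-Adr cell mix · Input – 3 million cells/mL in well · Reagent – JC-1 fluorescent substrate · Compound – single test compound dose, 6.6 µM final · Timing – 10 min exposure at 25 °C with rotation, no wash · Detection – flow cytometry of retained JC-1 fluorescence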
In general terms: Flow cytometry measures light scatter and fluorescence of single cells or particles in a stream.
What is called inhibition is the change of the read-out against control, counted positive when it falls. Take `Cc1nn(CC(=O)Nc2ccc3c(c2)OCO3)c(C)c1[N+](=O)[O-]`: the inhibition is 11.5%.

For `Cc1nc2cc(NCc3cccs3)ccc2n1C`, the inhibition was 0.91%.

For `Cc1ccc(S(=O)(=O)NCCc2nnc3ccc(SCc4cccnc4)nn23)cc1`, the inhibition is 0.68%. On to `COc1ccc(-n2c(C)cc(C(=O)COC(=O)c3cc(OC)c(OC)cc3NC(=O)c3cccs3)c2C)cc1`, for which the inhibition is 91.7% (active). The result for `COc1ccc(Cl)cc1NC(=O)CNc1ccccc1F` reads 28.9%. With `COc1ccc(CN2CCCC(C(=O)c3ccc(Cl)cc3)C2)cc1Cn1cncn1` (stereo unspecified) the figure was 2.66%; with `Cc1ccc(NC(=O)C(=O)NCc2ccc(/C=N/NC(=O)c3c(C)nc4cc(C)ccn34)o2)cc1`, 24.5%; with `O=C(c1ccc(-c2ccccc2)cc1)C1CCCN(C(=O)c2cncs2)C1` (stereo unspecified), 3.81%. With `Cc1ccc(NC(=O)NC(=O)CSc2nnc(-c3ccc(OC(F)F)cc3)n2N)c(C)c1` the figure was 4.7%. Turning to `Cc1ccc(OCc2nnc(SC3CCc4ccccc4C3=O)n2C)cc1` (stereo unspecified), the inhibition is 1.34%.

In the case of `COc1ccc(CC(=O)NCc2nnc(SCC(=O)Nc3nccs3)n2C)cc1`, the inhibition is 0.7%. The result for `COc1ccc(-c2[nH]ncc2CN(Cc2nccn2C)C(C)C)cc1F` reads 3.43%; that for `CCN(CC)c1ccc([N+](=O)[O-])cc1C(=O)O`, 3.47%. With `S=C(c1ccc(-c2ccccc2)o1)N1CCCCC1` the figure was 1.68%. As to `COc1ccc(CNC(=O)CN(Cc2ccc(Cl)cc2)S(C)(=O)=O)cc1`, the inhibition was 3.97%.

Take `CC(Sc1nc2cc(Cl)ccc2s1)C(=O)Nc1ccc2c(c1)OCO2` (stereo unspecified): the inhibition is 0%. For `O=S(=O)(Nc1ccccn1)c1cccc(S(=O)(=O)c2ccc(Cl)cc2)c1`, the inhibition is -0.57%. With `CCc1ccc(Oc2nc([N+](=O)[O-])nn2C)cc1` the figure was 1.08%; with `COC(=O)Cc1csc(/N=C/c2c(O)n(-c3cccc(C(F)(F)F)c3)c(=O)c3ccccc23)n1`, -1.85%; with `O=C(Cc1csc(Nc2nc(=S)[nH]c3ccccc23)n1)NCCCN1CCN(c2cccc(Cl)c2)CC1`, 3.5%. The result for `O=C(CSc1ccc(-c2ccco2)nn1)NCc1ccc2c(c1)OCO2` reads 0.73%. The result for `CC(CNC(=O)c1ccc(N)cc1)NC(=O)c1ccc(N)cc1` (stereo unspecified) reads -4.01%; that for `CCOCC(=O)Nc1sc2c(c1C(=O)OCC)CCCC2`, 104% (active). Take `CCN1CCN(C(=O)CCN2C(=O)c3ccccc3C2=O)CC1`: the inhibition is 12.2%. With `CCN=c1sc(C(=O)Nc2ccccc2)c(C)n1CC`, the inhibition is 3.73%. The result for `Cc1ccc2sc(NNC(=O)c3ccc4c(c3)OCCO4)nc2c1C` reads 0%; that for `COc1ccc(C)cc1NC(=O)C(Sc1ccccc1)c1ccccc1` (stereo unspecified), 91.6% (active); that for `O=C(Cc1ccc(F)cc1)N/N=C/c1ccc2c(c1)OCO2`, 10.1%. Regarding `CN(C)c1nnnn1-c1ccc(Cl)cc1`, the inhibition was 1.39%.

On to `O=C(/C=C/c1cccc([N+](=O)[O-])c1)NCCSCc1ccco1`, for which the inhibition was 51.1%. As for `C=CCn1c(-c2sc(-c3ccccc3)nc2C)n[nH]c1=S`, the inhibition was 1.76%. As to `CCN1CCN(C(=O)CN(C)S(=O)(=O)c2ccc3ccccc3c2)CC1`, the inhibition was 0.1%. With `COc1ccc(C)cc1NC(=O)Nc1ccccc1SC` the figure was 13.2%. With `Cc1ccc(NC(=S)N(CCN(C)C)Cc2cccs2)cc1C` the figure was -0.22%; with `CCN(C(=O)Cc1nc(N)n[nH]1)C1(C(=O)Nc2ccccc2)CCCCC1`, 2.7%. The result for `C=CCNC(=O)/C=C/c1ccc(C(C)C)cc1` reads 3.56%; that for `CN1CCCN(C(=O)C2CCCCC2)CC1`, 3.74%. As to `O=C(Cc1c[nH]c2ccccc12)N/N=C/c1cccc(F)c1`, the inhibition is 88.7% (active). Regarding `CN(C)c1ccc2c(=O)[nH][nH]c(=O)c2c1`, the inhibition is 2.2%. With `NC(=O)CCC(NS(=O)(=O)c1ccc(Cl)cc1)C(=O)NCc1ccccc1Cl` (stereo unspecified) the figure was 4.92%; with `CCCC(=O)NC(=S)Nc1ccc(CN2CCOCC2)cc1`, 1.31%.

With `Cn1cc(CN2CCCC(CO)C2)c(-c2ccc(Oc3ccccc3)cc2)n1` (stereo unspecified), the inhibition is -1.73%. Take `Clc1ccc(-c2ncc3ccccn23)c(Cl)c1`: the inhibition was -0.33%.

As for `CCOc1cc(/C=N/NC(=O)c2ccc(CSc3nncn3C)cc2)ccc1OCC(=O)N1CCOCC1`, the inhibition is -0.51%. The result for `Cc1[nH]c2ccccc2c1/C=N/NC(=O)CNC(=O)c1ccc2c(c1)OCO2` reads 0.16%; that for `Cc1ccccc1N/C(SCc1ccc(Cl)cc1)=C(/C#N)C(N)=O`, 9.99%; that for `O=C(c1cncc(Br)c1)N1CCN(c2ccc([N+](=O)[O-])cc2)CC1`, 34.2%.

In the case of `O=C(Nc1ccccc1C(=O)O)c1cc(S(=O)(=O)N2CCCCC2)cs1`, the inhibition is -0.42%.

Regarding `CCSc1sc(CC)cc1C=O`, the inhibition was 3.95%.

Regarding `O=C(Cn1cc(C(F)(F)F)ccc1=O)N/N=C/c1ccc(Cl)cc1Cl`, the inhibition is -1.56%. The result for `C/C(=C/C(=O)N1CCN(C)CC1)C(=O)O` reads 4.35%.

Turning to `CCOC(=O)C1=C(CC)Nc2ccccc2N=C1N`, the inhibition was 0.61%. `CN(C)c1ccc(C=C2C(=O)OC3(CCCC3)OC2=O)cc1`: the inhibition is 0.11%. As to `CCOC(=O)c1ccc(NC(=S)Nc2cc(C)cc(C)n2)cc1`, the inhibition was 11.7%. The result for `Cc1ccc(SCCC(=O)NC(C(C)C)C(C)C)cc1` reads 29.5%.

For the compound `COc1ccc(-n2c(C)cc(C(=O)CSc3nnc(-c4cccs4)o3)c2C)cc1`, the inhibition is 4.95%. As for `Cc1ccc2c(CC(=O)NCc3cccs3)coc2c1`, the inhibition was 9.43%. With `COc1ccc(C)cc1NC(=S)Nc1ccccc1SC`, the inhibition is 0.21%.

For the compound `CC(C)(C)C(=O)CN1C2=NCCN2c2ccccc21`, the inhibition is 2.76%.

`CC(=O)NC1C(Oc2ccc(C=O)cc2)OC(COC(C)=O)C(OC(C)=O)C1OC(C)=O` (stereo unspecified): the inhibition is 0.63%.

In the case of `CCOc1ccc(-n2cnnn2)cc1S(=O)(=O)N1CCC(C)CC1C` (stereo unspecified), the inhibition was 0.53%.
